Here are results for one compound from ChEMBL document CHEMBL2169822, “Discovery and optimization of 1,3,4-trisubstituted-pyrazolone derivatives as novel, potent, and nonsteroidal farnesoid X receptor (FXR) selective antagonists” (J Med Chem, 2012).

Molecules are shown by their SMILES. Activity calls are given as the source filed them. No cut-off for these calls is given here.

The nature of data set [1]: Binding affinity to FXRalphaLBD assessed as increase in thermal stability. Put shortly:
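DSC with 2 mg/mL FXRαLBD in 20 mM Tris-HCl, 50 mM NaCl, pH 8.0, with DMSO or compound at a compound:protein ratio of 5:1, against the dialysis buffer as reference. Scan was 10–110 °C at 90 °C/h, giving Tm.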

The target in data set [2] is T1, Progesterone receptor (Homo sapiens) (UniProt P06401).
T1 sequence (whole entry): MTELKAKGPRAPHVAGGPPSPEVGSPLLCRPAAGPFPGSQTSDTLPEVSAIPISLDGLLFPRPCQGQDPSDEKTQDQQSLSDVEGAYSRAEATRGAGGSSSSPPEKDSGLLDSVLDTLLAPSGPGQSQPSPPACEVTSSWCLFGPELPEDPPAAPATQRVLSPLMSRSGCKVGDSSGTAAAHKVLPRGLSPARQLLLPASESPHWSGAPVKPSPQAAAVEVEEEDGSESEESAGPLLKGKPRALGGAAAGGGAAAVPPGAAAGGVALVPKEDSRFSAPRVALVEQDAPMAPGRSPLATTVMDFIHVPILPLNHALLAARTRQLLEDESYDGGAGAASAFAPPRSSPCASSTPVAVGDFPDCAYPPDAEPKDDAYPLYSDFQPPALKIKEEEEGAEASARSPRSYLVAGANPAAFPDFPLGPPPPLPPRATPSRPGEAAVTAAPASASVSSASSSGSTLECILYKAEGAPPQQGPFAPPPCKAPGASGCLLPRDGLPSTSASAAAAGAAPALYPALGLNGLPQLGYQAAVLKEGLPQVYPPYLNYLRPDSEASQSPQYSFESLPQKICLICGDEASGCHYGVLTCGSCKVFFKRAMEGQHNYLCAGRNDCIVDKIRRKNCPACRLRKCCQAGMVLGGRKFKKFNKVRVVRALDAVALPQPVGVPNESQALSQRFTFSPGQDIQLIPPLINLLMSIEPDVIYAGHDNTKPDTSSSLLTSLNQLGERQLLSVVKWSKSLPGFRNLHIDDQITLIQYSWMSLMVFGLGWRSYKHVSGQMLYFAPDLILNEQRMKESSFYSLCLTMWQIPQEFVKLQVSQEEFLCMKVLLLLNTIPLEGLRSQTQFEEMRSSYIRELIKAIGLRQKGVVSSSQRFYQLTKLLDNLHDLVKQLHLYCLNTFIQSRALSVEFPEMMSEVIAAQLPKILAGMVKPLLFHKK
In words: Antagonist activity at recombinant PR LBD expressed in HEK293T cells co-expressing GAL4 DBD assessed as inhibition of progesterone-induced transactivation at 20 uM by luciferase reporter gene assay. It counts as functional, cell-based. To be noted: HEK-293T. The procedure, abridged:
(§1)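 One-hybrid assay in HEK293T cells cotransfected with a Gal4 DBD–NR-LBD fusion (RXRα, LXRα, GR, PR, PPARδ or PPARγ) plus UAS-TK-Luc reporter. Compound was 20 μM, given alone or with agonist: 9cRA 0.1 μM (RXRα), TO901317 0.5 μM (LXRα), dexamethasone 50 nM (GR), progesterone 100 nM (PR), GW1516 10 μM (PPARδ), rosiglitazone 10 μM (PPARγ). Luciferase read-out; three independent experiments.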

Data set [3] has as its target T2, Bile acid receptor (Homo sapiens) (UniProt Q96RI1).
T2 sequence (whole entry): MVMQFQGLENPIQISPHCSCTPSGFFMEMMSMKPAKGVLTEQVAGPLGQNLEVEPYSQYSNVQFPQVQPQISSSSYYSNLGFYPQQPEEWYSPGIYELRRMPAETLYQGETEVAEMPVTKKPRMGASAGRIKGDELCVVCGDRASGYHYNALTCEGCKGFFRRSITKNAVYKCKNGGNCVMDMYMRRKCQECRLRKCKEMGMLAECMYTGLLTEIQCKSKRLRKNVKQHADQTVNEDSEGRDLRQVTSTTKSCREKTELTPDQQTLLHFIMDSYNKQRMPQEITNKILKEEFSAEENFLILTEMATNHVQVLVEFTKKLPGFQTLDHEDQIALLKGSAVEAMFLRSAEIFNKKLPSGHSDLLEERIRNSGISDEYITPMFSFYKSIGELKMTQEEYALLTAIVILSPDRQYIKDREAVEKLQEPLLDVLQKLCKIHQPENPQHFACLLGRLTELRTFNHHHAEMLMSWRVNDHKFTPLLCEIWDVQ
Nature of the data set: Antagonist activity at human FXR in human HepG2 cells assessed as inhibition of CDCA induced SHP gene expression at 5 to 40 uM after 24 hrs by RT-PCR analysis. The data set is classed as functional, cell-based. The procedure, abridged: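 HepG2 cells in 6-well plates were treated with varied concentrations of compound, with or without 100 μM CDCA, for 24 h. Total RNA was taken with TRIzol and cDNA made by reverse transcription. Cyp7A1, SHP, BSEP and SREBP1c mRNA were measured by quantitative RT-PCR and normalized to β-actin. Three independent experiments.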

Data set [4] deals with Mus musculus. In words: Reduction of hepatic triglyceride level in cholesterol-fed C57BL/6 mouse at 50 mg/kg, po after 10 days. The arrangement: scale not given: the % may be the effect or the level left. It counts as functional. Put shortly: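 Male C57BL/6 mice, 8–12 weeks old, were randomized into five groups of nine. Control mice had ground chow; the other groups had chow with 2% cholesterol. Compound (50 or 100 mg/kg) or reference (100 mg/kg) was suspended in 0.5% CMC-Na and given by oral gavage; control and vehicle mice got 0.5% CMC-Na. Serum and hepatic triglyceride and total cholesterol were measured.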

Data set [5] addresses T2, Bile acid receptor (Homo sapiens). In words: Antagonist activity at human FXR in human HepG2 cells assessed as reduction in triglyceride level at 10 uM after 24 hrs. It counts as functional, cell-based. The procedure, abridged:
(§2)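 HepG2 cells were serum-starved overnight in FBS-free DMEM, then given DMSO or compound for 24 h in serum-free DMEM. Cells were lysed in RIPA buffer, sonicated on ice and centrifuged at 12000 rpm, 4 °C. Triglyceride and total cholesterol in the cleared lysate were measured by kits, with total protein by BCA. At least three experiments.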

Data set [6] deals with HEK-293T. Nature of the data set: Antagonist activity at FXRalpha/RXRalpha expressed in HEK293T cells co-expressing GAL4 DBD assessed as inhibition of CDCA-induced transactivation at 40 uM after 18 hrs by luciferase reporter gene assay. It counts as functional, cell-based. To be noted: Homo sapiens. Put shortly:
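FXR transactivation in HEK293T cells transiently transfected with pcDNA3.1-FXRα, pcDNA3.1-RXRα, pGL3-FXRE-Luc and pRL-SV40 Renilla vector. Medium was replaced 6 h after transfection with medium holding compound at varied concentrations, with or without 20 μM CDCA, for 18 h. Read-out was dual-luciferase. Three independent experiments.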

The target of data set [7] is T2, Bile acid receptor (Homo sapiens). In words: Antagonist activity at human FXR in human HepG2 cells assessed as reduction in cholesterol level at 10 uM after 24 hrs. It counts as functional, cell-based. Put shortly: as §2
Data set [8] addresses T1, Progesterone receptor (Homo sapiens). Nature of the data set: Agonist activity at recombinant PR-LBD expressed in HEK293T cells co-expressing GAL4 DBD at 20 uM by transactivation assay. It counts as functional, cell-based. To be noted: HEK-293T. Put shortly:
as §1

Data set [9] is described as follows: Oral bioavailability in Sprague-Dawley rat at 50 mg/kg by LC-MS/MS analysis. It counts as ADME, organism-based. The following applies: in vivo.

For the compound `COc1cc(/C=C2\C(=O)N(c3cccc([N+](=O)[O-])c3)N=C2c2ccccc2)ccc1O`, the Tm in [1] is 58.7 °C. Further, the inhibition result in [2] is “inactive”. Further, the inhibition result in data set [3] and in data set [6] was “Active” throughout. This compound also returned an Activity in data set [4] of 43.5%. The inhibition stood at 35.2% in data set [5] and 27.1% in data set [7]. For the same compound, the outcome in [8] was inactive. Besides, the bioavailability in data set [9] was < 5%.
